From ChEMBL document CHEMBL4406821, “Novel dual inhibitors targeting CDK4 and VEGFR2 synergistically suppressed cancer progression and angiogenesis” (Eur J Med Chem, 2019)
Activity calls are given as the source filed them. The calls are words filed in the database; no cut-off is given here.

How the values were obtained:
T47D [1] = assay: Induction of apoptosis in human T47D cells assessed as decrease in Bcl2 expression at 40 nM incubated for 48 hrs by Western blot analysis; type: functional, cell-based
Procedure, shortened: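 Cancer cells were exposed to graded concentrations for 48 h, washed three times in PBS and lysed in RIPA buffer. Immunoblots were probed with anti-Rb, anti-phospho-Rb, anti-Ki67 and anti-Bcl-2, each at 1:1000. β-actin served as loading control.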

T47D [2] = assay: Induction of apoptosis in human T47D cells at 40 nM incubated for 48 hrs by annexin V FITC and propidium iodide staining based flow cytometry; type: functional, cell-based
Procedure, shortened: (§1)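 Annexin V-FITC/PI double staining with flow-cytometric readout. MDA-MB-231, T-47D, SiHa and HeLa cells were treated with graded concentrations for 48 h. MDA-MB-231 and T-47D were grown in DMEM and SiHa in 1640 medium, each with 10% FBS and 1% penicillin/streptomycin at 37°C under 5% CO2. Early- and late-stage apoptotic fractions were scored.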

[3] = Toxicity in NOD/SCID BALB/c mouse xenografted with human SiHa cells assessed as body weight at 40 mg/kg, po administered for 21 days; type: organism-based; conditions: in vivo, 504 h
Procedure, shortened: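 Female NOD/SCID Balb/c mice, 6–8 weeks, implanted subcutaneously in right flank with 2×10^6 SiHa cells in 100 µL medium. At 100 mm³ tumors, randomized (5 mice/group) to daily oral gavage. Body weight monitored every 3 days; study ended day 21.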

[4] = target: NUAK family SNF1-like kinase 2 (Homo sapiens) (UniProt Q9H093); assay: Inhibition of recombinant human full length NUAK2 at 1 uM using KKKVSRSGLYRSPSMPENLNRPR as substrate incubated for 40 mins in presence of [gamma-33P]-ATP by scintillation counting method relative to control
MDA-MB-231 = assay: Induction of apoptosis in human MDA-MB-231 cells assessed as increase in late apoptotic cells at 20 to 40 nM incubated for 48 hrs by annexin V FITC and propidium iodide staining based flow cytometry; type: functional, cell-based; procedure, shortened: as §1
[5] = target: [Pyruvate dehydrogenase (acetyl-transferring)] kinase isozyme 2, mitochondrial (Homo sapiens) (UniProt Q15119); assay: Inhibition of recombinant human PDHK2 at 1 uM incubated for 40 mins in presence of [gamma-33P]-ATP by scintillation counting method relative to control
Procedure, shortened: (§2)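 Tested at a single 1 uM in an outsourced commercial kinase-profiling panel, read as percent inhibition. Each value is the mean of two independent experiments.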

[6] = target: LIM domain kinase 1 (Homo sapiens) (UniProt P53667); assay: Inhibition of recombinant human LIMK1 (285 to 638 residues) at 1 uM using cofilin as substrate incubated for 40 mins in presence of [gamma-33P]-ATP by scintillation counting method relative to control
[7] = target: SRSF protein kinase 1 (Homo sapiens) (UniProt Q96SB4); assay: Inhibition of recombinant human SRPK1 (2 to end residues) at 1 uM using RSRSRSRSRSRSRSR as substrate incubated for 40 mins in presence of [gamma-33P]-ATP by scintillation counting method relative to control
[8] = target: Serine/threonine-protein kinase PAK 1 (Homo sapiens) (UniProt Q13153); assay: Inhibition of recombinant human PAK1 (150 to end residues) at 1 uM using RRRLSFAEPG as substrate incubated for 40 mins in presence of [gamma-33P]-ATP by scintillation counting method relative to control
[9] = target: Proto-oncogene tyrosine-protein kinase Src (Homo sapiens) (UniProt P12931); assay: Inhibition of full length recombinant human c-SRC at 1 uM using KVEKIGEGTYGVV as substrate incubated for 40 mins in presence of [gamma-33P]-ATP by scintillation counting method relative to control
Procedure, shortened: (§3)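 Kinase panel profiling at 1 μM performed by Eurofins KinaseProfiler; percent inhibition reported as mean of two independent experiments.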

[10] = target: Phosphatidylinositol 3-kinase C2 domain-containing subunit gamma (Homo sapiens) (UniProt O75747); assay: Inhibition of recombinant human PI3KC2gamma (468 to 1203 residues) at 1 uM using phosphatidylinositol as substrate incubated for 40 mins in presence of [gamma-33P]-ATP by scintillation counting method relative to control
[11] = target: Inhibitor of nuclear factor kappa-B kinase subunit alpha (Homo sapiens) (UniProt O15111); assay: Inhibition of recombinant human full length IKKalpha at 1 uM using peptide as substrate incubated for 40 mins in presence of [gamma-33P]-ATP by scintillation counting method relative to control; procedure, shortened: as §2
[12] = target: Tyrosine-protein kinase CSK (Homo sapiens) (UniProt P41240); assay: Inhibition of recombinant full length human CSK at 1 uM using poly(Glu, Tyr) 4:1 as substrate incubated for 40 mins in presence of [gamma-33P]-ATP by scintillation counting method relative to control; procedure, shortened: as §2
[13] = Toxicity in BALB/c mouse assessed as effect on blood parameter by measuring RBC content at 40 mg/kg, po administered once two days for 4 times by hematology analyzer; conditions: in vivo
[14] = target: Serine/threonine-protein kinase Chk2 (Homo sapiens) (UniProt O96017); assay: Inhibition of recombinant human CHK2 (5 to end residues) at 1 uM using KKKVSRSGLYRSP as substrate incubated for 40 mins in presence of [gamma-33P]-ATP by scintillation counting method relative to control; procedure, shortened: as §3
[15] = target: CDK4/Cyclin D3 (Homo sapiens) (UniProt P11802+P30281); assay: Inhibition of recombinant human full length CDK4/cyclinD3 at 1 uM using Rb fragment as substrate incubated for 40 mins in presence of [gamma-33P]-ATP by scintillation counting method relative to control; type: protein-complex assay
[16] = target: Vascular endothelial growth factor receptor 2 (Homo sapiens, UniProt P35968); assay: Inhibition of recombinant human VEGFR2 (790 to end residues) using myelin ba as substrate incubated for 40 mins by [gamma-33P]-ATP based radiometric assay
[17] = target: PI3-kinase p110-alpha/p85-alpha (Homo sapiens) (UniProt P27986+P42336); assay: Inhibition of recombinant human full length PI3K p110alpha/p85alpha at 1 uM using phosphatidylinositol 4,5-bisphosphate as substrate incubated for 40 mins in presence of [gamma-33P]-ATP by scintillation counting method relative to control; type: protein-complex assay
[18] = target: RAF proto-oncogene serine/threonine-protein kinase (Homo sapiens) (UniProt P04049); assay: Inhibition of recombinant human cRaf (306 to end residues) at 1 uM using unactive MEK1 as substrate incubated for 40 mins in presence of [gamma-33P]-ATP by scintillation counting method relative to control
[19] = MRT (0 to t) in Sprague-Dawley rat at 10 mg/kg at 10 mg/kg, po by HPLC-MS analysis; type: ADME, organism-based; conditions: in vivo
[20] = target: Ephrin type-A receptor 4 (Homo sapiens) (UniProt P54764); assay: Inhibition of recombinant human EPhA4 (601 to 892 residues) at 1 uM using poly(Glu, Tyr) 4:1 as substrate incubated for 40 mins in presence of [gamma-33P]-ATP by scintillation counting method relative to control

Chain of Inhibitor of nuclear factor kappa-B kinase subunit alpha (Homo sapiens) (O15111 whole entry): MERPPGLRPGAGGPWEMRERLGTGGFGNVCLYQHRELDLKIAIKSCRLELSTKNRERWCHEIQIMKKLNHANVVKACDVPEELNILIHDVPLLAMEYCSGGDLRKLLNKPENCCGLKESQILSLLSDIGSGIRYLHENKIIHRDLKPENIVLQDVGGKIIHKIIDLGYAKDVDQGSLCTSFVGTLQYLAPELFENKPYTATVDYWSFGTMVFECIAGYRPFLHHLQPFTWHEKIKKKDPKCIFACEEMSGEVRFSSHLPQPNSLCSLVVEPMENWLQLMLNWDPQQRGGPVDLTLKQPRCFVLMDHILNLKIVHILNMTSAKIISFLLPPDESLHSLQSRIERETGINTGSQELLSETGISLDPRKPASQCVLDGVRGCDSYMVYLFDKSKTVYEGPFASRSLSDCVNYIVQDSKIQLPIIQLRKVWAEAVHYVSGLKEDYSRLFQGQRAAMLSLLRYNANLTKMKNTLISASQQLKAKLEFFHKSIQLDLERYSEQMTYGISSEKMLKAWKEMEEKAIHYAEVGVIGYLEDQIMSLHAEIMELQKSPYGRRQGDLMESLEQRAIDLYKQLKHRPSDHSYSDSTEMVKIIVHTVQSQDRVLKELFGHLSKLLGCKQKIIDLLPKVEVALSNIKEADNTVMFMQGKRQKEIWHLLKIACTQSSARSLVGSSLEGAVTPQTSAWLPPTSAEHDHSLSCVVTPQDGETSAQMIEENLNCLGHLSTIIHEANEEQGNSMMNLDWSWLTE
Chain of LIM domain kinase 1 (Homo sapiens) (P53667 whole entry, looked up, the tested form may be a part): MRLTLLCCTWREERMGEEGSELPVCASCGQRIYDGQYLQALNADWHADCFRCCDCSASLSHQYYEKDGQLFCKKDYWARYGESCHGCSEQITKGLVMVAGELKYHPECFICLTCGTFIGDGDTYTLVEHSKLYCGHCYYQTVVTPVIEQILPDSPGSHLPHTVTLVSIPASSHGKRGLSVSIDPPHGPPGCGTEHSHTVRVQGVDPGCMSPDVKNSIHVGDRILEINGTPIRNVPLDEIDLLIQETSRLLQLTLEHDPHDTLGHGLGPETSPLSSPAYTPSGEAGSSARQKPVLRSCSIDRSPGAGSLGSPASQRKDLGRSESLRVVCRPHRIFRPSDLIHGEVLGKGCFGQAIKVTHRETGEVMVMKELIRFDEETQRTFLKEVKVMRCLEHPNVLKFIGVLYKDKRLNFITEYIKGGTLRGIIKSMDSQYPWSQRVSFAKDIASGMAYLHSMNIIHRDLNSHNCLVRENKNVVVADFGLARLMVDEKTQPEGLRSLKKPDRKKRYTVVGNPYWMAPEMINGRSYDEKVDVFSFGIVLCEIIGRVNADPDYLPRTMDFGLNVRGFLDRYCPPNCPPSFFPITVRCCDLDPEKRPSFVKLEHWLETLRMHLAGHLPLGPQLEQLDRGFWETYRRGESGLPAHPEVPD
Chain of Serine/threonine-protein kinase Chk2 (Homo sapiens) (O96017 whole entry, the tested form may be a part): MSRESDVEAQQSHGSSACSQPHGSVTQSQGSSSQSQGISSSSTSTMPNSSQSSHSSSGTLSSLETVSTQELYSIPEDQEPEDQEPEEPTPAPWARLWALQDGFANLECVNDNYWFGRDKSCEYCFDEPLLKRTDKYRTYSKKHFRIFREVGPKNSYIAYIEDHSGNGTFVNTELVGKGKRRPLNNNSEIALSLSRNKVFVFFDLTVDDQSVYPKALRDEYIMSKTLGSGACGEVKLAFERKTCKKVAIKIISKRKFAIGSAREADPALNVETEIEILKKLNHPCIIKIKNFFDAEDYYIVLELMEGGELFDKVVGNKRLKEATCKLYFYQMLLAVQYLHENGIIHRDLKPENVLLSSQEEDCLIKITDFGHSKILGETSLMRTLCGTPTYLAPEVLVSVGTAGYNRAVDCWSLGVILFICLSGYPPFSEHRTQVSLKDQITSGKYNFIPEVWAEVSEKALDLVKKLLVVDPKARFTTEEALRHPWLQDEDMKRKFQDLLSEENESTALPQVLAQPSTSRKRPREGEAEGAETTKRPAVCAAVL
Chain of Serine/threonine-protein kinase PAK 1 (Homo sapiens) (Q13153 whole entry): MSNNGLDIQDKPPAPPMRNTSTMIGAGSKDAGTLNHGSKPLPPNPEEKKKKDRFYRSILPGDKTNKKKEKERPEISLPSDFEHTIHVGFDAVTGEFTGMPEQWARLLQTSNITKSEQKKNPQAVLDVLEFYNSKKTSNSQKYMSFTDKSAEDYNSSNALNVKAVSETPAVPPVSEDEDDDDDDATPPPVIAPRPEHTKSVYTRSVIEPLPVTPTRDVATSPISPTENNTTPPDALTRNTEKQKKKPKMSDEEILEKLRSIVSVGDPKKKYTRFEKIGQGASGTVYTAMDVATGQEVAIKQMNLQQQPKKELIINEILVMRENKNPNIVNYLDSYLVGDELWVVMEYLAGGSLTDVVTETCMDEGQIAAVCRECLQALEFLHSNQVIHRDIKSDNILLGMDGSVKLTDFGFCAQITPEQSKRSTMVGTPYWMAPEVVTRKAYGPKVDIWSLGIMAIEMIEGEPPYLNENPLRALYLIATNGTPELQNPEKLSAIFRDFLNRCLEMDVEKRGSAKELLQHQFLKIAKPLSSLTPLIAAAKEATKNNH
Chain of Tyrosine-protein kinase CSK (Homo sapiens) (P41240 2-450 limits assumed): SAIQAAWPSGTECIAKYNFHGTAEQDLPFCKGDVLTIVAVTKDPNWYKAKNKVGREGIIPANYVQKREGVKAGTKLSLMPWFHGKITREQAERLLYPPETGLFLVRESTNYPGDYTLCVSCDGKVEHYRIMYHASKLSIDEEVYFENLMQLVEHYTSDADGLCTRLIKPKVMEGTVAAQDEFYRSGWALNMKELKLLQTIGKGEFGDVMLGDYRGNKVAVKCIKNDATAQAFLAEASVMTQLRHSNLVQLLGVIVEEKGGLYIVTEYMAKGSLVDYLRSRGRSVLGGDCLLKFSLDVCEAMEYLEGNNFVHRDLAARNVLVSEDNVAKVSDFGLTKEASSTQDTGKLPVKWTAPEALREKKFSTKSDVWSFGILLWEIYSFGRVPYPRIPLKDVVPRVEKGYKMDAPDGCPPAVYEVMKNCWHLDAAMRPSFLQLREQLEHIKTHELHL
Chain of SRSF protein kinase 1 (Homo sapiens) (Q96SB4 whole entry): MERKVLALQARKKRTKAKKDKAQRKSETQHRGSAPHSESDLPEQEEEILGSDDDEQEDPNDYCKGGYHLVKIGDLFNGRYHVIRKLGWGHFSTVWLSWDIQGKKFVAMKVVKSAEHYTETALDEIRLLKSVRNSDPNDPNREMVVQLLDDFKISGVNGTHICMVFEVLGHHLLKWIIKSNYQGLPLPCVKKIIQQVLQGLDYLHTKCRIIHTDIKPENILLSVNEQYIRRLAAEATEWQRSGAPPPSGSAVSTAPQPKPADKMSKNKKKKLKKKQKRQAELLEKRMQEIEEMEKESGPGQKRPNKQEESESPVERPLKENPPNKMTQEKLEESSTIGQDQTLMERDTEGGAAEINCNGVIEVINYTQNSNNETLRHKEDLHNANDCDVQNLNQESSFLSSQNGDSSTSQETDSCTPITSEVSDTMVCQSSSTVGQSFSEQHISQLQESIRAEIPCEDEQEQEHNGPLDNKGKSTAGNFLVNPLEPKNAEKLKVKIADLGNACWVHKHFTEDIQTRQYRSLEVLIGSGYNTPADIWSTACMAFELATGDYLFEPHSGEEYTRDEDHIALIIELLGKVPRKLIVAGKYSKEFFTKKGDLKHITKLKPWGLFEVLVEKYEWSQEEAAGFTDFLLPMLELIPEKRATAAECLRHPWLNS
Chain of Proto-oncogene tyrosine-protein kinase Src (Homo sapiens) (P12931 2-536 limits assumed): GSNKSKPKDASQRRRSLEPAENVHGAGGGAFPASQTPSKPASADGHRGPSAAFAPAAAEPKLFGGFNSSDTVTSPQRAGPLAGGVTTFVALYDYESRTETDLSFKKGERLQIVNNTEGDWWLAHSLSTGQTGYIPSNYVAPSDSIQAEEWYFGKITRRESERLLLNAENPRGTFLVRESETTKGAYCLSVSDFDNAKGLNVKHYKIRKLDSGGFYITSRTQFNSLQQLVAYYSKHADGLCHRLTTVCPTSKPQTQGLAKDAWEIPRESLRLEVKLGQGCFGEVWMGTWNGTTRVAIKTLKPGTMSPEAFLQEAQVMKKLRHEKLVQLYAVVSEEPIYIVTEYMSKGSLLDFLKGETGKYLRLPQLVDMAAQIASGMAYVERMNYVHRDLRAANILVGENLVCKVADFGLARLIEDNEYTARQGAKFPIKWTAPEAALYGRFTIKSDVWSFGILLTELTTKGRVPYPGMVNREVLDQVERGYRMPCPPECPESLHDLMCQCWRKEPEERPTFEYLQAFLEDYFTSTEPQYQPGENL
Chain of NUAK family SNF1-like kinase 2 (Homo sapiens) (Q9H093 whole entry): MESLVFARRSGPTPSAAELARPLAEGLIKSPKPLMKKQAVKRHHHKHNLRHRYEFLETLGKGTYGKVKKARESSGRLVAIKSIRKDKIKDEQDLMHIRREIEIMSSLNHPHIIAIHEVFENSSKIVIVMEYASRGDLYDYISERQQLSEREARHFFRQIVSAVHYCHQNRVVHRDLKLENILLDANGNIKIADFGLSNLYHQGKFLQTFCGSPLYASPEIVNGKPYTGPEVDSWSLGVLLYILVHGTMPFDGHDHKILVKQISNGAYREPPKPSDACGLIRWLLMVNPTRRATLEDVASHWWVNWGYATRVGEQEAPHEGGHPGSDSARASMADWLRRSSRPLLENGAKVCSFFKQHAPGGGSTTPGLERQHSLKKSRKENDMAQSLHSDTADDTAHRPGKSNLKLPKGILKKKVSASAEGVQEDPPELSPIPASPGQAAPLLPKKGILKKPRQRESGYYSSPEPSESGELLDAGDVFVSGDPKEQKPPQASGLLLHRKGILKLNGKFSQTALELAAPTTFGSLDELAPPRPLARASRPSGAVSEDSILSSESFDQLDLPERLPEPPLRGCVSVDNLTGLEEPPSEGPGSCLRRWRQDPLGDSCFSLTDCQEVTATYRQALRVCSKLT

COc1cc2nccc(Oc3ccc(NC(=O)C4(C(=O)Nc5ccc(F)cc5)CC4)cc3)c2cc1OC [CABOZANTINIB]
Activity (T47D [1]): Active
Activity (T47D [2]): Active
Activity [3]: Non-Toxic

Cc1ccc(NC(=O)C2(C(=O)Nc3ccc(Nc4ncc(F)c(-c5cc(F)c6nc(C)n(C(C)C)c6c5)n4)cc3)CC2)cc1
inhibition [4]: 67%
Activity (MDA-MB-231): Active
inhibition [5]: 0%
inhibition [6]: 24%
inhibition [7]: 21%
inhibition [8]: 52%
inhibition [9]: 80%
inhibition [10]: 38%
inhibition [11]: 0%
inhibition [12]: 0%
Activity [13]: Non-Toxic
inhibition [14]: 22%
inhibition [15]: 97%
IC50 [16]: 46 nM
inhibition [17]: 7%
inhibition [18]: 31%
MRT last [19]: 4 h
inhibition [20]: 28%
